Source: PMC10782576 (ACS infectious diseases, 2019)
“Also recorded” adds a separate entry of the source. Where two headings read alike, the source gives them in different places.

Assays:
Trichomonas vaginalis = test: imaging-based T. vaginalis viability assay; type: cell-based; details: for EC50: Trichomonas vaginalis; for effect of oxygen level on antitrichomonal activity: aerobic, microaerophilic and anaerobic atmospheres compared; for extent of elimination of trichomonads: strict anaerobic atmosphere; for EC50 T. vaginalis: imaging assay, 17 h incubation, microaerophilic unless specified
[1] = tested on: Ect1/E6E7 normal-type human ectocervical cells; test: mammalian cell cytotoxicity counter screen, Ect1/E6E7; type: cell-based; details: for Selectivity Index SIEct1: (EC50 for Ect1 cells)/(EC50 for T. vaginalis); for EC50: read-out: EC50 Ect1 Normal Cervical, Ect1/E6E7 cytotoxicity
[2] = tested on: Lactobacillus acidophilus; test: Lactobacillus acidophilus viability assay; type: cell-based; details: for effect on growth and viability of L. acidophilus: anaerobic conditions, at the concentrations tested (Figure 8); for EC50: read-out: EC50 L. acidophilus, anaerobic, 18 h
Summary of the method: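 Bacteria from MRS agar colonies were suspended in MRS broth, vortexed and dispensed into 96-well plates. Test compound was added in DMSO (0.5% final). Baseline OD 600 nm was read, then plates were incubated 18 h at 37 °C under anaerobic conditions (GasPak EZ Anaerobe sachets). OD 600 nm was read again to determine change from baseline.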

[3] = tested on: NIH/3T3 mouse fibroblast cells; test: mammalian cell cytotoxicity counter screen, NIH/3T3; type: cell-based; details: read-out: EC50 3T3 Mouse Fibroblast; NIH/3T3 cytotoxicity
Summary of the method: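 NIH/3T3 mouse fibroblasts were maintained in DMEM with 5% FetalClone III. Viability was read by MTT or by a Calcein AM/Hoechst 33342 live-cell-area imaging assay. For imaging, a DMSO stock (40 μM Calcein AM, 160 μM Hoechst) was diluted 1:5 in PBS and added. After 30 min, Hoechst-stained nuclei were imaged and cells were scored live or dead by green fluorescence.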

T. vaginalis infection = details: after a single course of treatment; cited from earlier work
[4] = 17 h, read-out: EC50 T. vaginalis

Compound: COC1=CC(=O)c2c(O)c3c(c(O)c2C1=O)CC(C)(O)OC3 (stereo not drawn) [compound 1, fusarubin]
- EC50 (Trichomonas vaginalis; [4]): 2.5 µM
- effect of oxygen level on antitrichomonal activity (Trichomonas vaginalis): decreased as oxygen was introduced
- extent of elimination of trichomonads (Trichomonas vaginalis): partial elimination
- Selectivity Index SIEct1 [1]: 30

Compound: COC1=CC(=O)c2c(O)c(C)c(CC(C)=O)c(O)c2C1=O [compound 2, javanicin]
- EC50 (Trichomonas vaginalis; [4]): 1.3 µM
- Selectivity Index SIEct1 [1]: 3.1

Compound: COC1=CC(=O)c2c(O)ccc(O)c2C1=O [compound 9, 2-Methoxynaphthazarin]
- effect of oxygen level on antitrichomonal activity (Trichomonas vaginalis): decreased as oxygen was introduced
- extent of elimination of trichomonads (Trichomonas vaginalis): complete elimination

Compound: O=C1C(O)=C([C@H]2CC[C@H](c3ccc(Cl)cc3)CC2)C(=O)c2ccccc21 [compound 37, atovaquone, reference compound]
- Selectivity Index SIEct1 [1]: < 0.1

Compound: COC(=O)[C@@]12Oc3cc4c(c(O)c3C(=O)C1=C(O)CC[C@@H]2O)[C@@H]1C=C[C@@]2(C4)C(=O)c3cc(C)cc(O)c3C(O)=C2C1=O [compound 46, xanthoquinodin A1]
- EC50 (Trichomonas vaginalis; read-out: average EC50 against T. vaginalis): 3 µM
- effect of oxygen level on antitrichomonal activity (Trichomonas vaginalis): maintained consistent potency
- Selectivity Index SIEct1 [1]: ~ 20
- effect on growth and viability of L. acidophilus [2]: near equipotent activity against T. vaginalis and L. acidophilus; also recorded: significant inhibition

Compound: C/C=C/[C@@H]1C=C[C@@H]2C[C@H](C)CC[C@H]2[C@]1(C)/C(O)=C1/C(=O)[C@@H](CO)N(C)C1=O [compound 49, 5’-epiequisetin]
- EC50 T. vaginalis (Trichomonas vaginalis): Inactive

Compound: C/C=C/[C@@H]1C=C[C@@H]2C[C@H](C)CC[C@H]2[C@]1(C)/C(O)=C1/C(=O)N[C@@H](CO)C1=O [compound 50, trichosetin]
- EC50 [3]: 30 µM
- EC50 [1]: 34 µM
- EC50 [2]: > 50 µM

Compound: CC1=C[C@H]2C[C@@H](C)CC[C@@H]2[C@@](C)(/C(O)=C2\C(=O)[C@H](CO)N(C)C2=O)[C@H]1/C=C/C=C/C[C@@H](C)O [compound 52, 5’-epipyrrolocin A]
- EC50 T. vaginalis (Trichomonas vaginalis): Inactive

Compound: C/C=C/C=C/C1C(C)=CC2CC(C)CCC2C1(C)/C(O)=C1\C(=O)NC(CO)C1=O (stereo not drawn) [compound 53, beauversetin]
- effect of oxygen level on antitrichomonal activity (Trichomonas vaginalis): no statistically significant change in EC50 value
- EC50 [3]: 35 µM
- EC50 [1]: 35 µM
- effect on growth and viability of L. acidophilus [2]: no effect
- EC50 [2]: > 50 µM

Compound: C/C=C/C=C/[C@H]1C(C)=C[C@H]2C[C@@H](C)CC[C@@H]2[C@@]1(C)/C(O)=C1/C(=O)N[C@@H](CO)C1=O [compound 54, 5’-epibeauversetin]
- EC50 T. vaginalis (Trichomonas vaginalis): Inactive

Compound: C/C=C/C=C/[C@H]1C(C)=C[C@H]2C[C@@H](C)CC[C@@H]2[C@@]1(C)/C(O)=C1\C(=O)[C@H](CO)N(C)C1=O [compound 56, 5’-epiphomasetin]
- EC50 T. vaginalis (Trichomonas vaginalis): Inactive

Compound: Cc1ncc([N+](=O)[O-])n1CCO [metronidazole, reference compound]
- effect of oxygen level on antitrichomonal activity (Trichomonas vaginalis): maintained consistent potency
- effect on growth and viability of L. acidophilus [2]: no inhibition
- patients cleared of the infection (T. vaginalis infection): > 90%

Compound: CCS(=O)(=O)CCn1c([N+](=O)[O-])cnc1C [tinidazole]
- patients cleared of the infection (T. vaginalis infection): > 90%

Compound: equisetin [compound 48]
- EC50 [3]: 100 µM
- EC50 [1]: 35 µM
- toxicity to / inhibition of L. acidophilus ([2]; at concentrations up to 50 μM): non-toxic
- EC50 [2]: > 50 µM

Compound: phomasetin [compound 55]
- EC50 [3]: 10 µM
- EC50 [1]: 7 µM
- EC50 [2]: > 50 µM

Compound: pyrrolocin A [compound 51]
- EC50 [3]: 6 µM
- EC50 [1]: 10 µM
- EC50 [2]: > 50 µM
